# Screening results from PubChem.
# Plk1 PBD FP – blocks phosphopeptide binding to human Plk1 polo box domain; AID 693; Plk1 PBD phosphopeptide binding, fluorescence polarization; inhibition, %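 (tested at about 20 µM)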; actives 0.13% (n = 97,000); in the data active = inhibition above about 34%, passing the limit was not always enough
# Rev-RRE block – inhibitors of HIV-1 Rev-RRE RNA interaction; inhibition, % at 8 µM; actives 0.79% (n = 97,000); AID 704; P05866; Rev peptide-RRE RNA binding, FRET;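 active = inhibition above the screen-wide mean plus 3 SD, cut at about 35% in these data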
#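 Assay system: labelled RRE RNA duplex and labelled Rev peptide / Medium: HEPES pH 7.5 salt buffer with EDTA / Reagent: labelled Rev peptide / Schedule: 5 + 15 min at 25 °C / Signal: FRET, excitation 480 nm, emission 540 nm donor and 671 nm acceptor / Benchmarks: DMSO and neomycin B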
# PLK1 inh – blocks human PLK1 kinase activity. P53350. AID 619. actives 0.53% (n = 97,000). inhibition, % at 10 µM. recombinant PLK1 kinase, TR-FRET peptide phosphorylation;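 active = inhibition of 50% or more in the single-concentration screen; inactive = inhibition below 50%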
# LYP inh 2 – LYP (human) phosphatase inhibition; recombinant LYP catalytic domain, DiFMUP fluorescence; inhibition, % at 2 µM; actives 0.21% (n = 96,000);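 active = inhibition at 2 µM at or above a set limit, the screen mean plus 3 SD, cut at about 24% in these data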
# LYP act – activators of human LYP (PTPN22) phosphatase | Q9Y2R2 | recombinant LYP, DiFMUP fluorescence; 0 = plate median, 100 = signal doubled | activation, % at 2 µM | actives 0.11% (n = 96,000) | AID 697;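 active = activation at 2 µM above a set limit, the mean plus 5 SD, cut at about 37% in these data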
# EphB4 ephrin blk – antagonists of human EphB4-ephrin-B2 interaction; P54760; EphB4 LBD / TNYL-RAW-Alexa532 peptide, fluorescence polarization; inhibition, % at 7 µM; actives 0.15% (n = 97,000); AID 720;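 active = inhibition above the screen-wide mean inhibition plus 3 SD, cut at about 15% in these data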
# Target sequence (P54760 whole entry, looked up, the tested form may be a part): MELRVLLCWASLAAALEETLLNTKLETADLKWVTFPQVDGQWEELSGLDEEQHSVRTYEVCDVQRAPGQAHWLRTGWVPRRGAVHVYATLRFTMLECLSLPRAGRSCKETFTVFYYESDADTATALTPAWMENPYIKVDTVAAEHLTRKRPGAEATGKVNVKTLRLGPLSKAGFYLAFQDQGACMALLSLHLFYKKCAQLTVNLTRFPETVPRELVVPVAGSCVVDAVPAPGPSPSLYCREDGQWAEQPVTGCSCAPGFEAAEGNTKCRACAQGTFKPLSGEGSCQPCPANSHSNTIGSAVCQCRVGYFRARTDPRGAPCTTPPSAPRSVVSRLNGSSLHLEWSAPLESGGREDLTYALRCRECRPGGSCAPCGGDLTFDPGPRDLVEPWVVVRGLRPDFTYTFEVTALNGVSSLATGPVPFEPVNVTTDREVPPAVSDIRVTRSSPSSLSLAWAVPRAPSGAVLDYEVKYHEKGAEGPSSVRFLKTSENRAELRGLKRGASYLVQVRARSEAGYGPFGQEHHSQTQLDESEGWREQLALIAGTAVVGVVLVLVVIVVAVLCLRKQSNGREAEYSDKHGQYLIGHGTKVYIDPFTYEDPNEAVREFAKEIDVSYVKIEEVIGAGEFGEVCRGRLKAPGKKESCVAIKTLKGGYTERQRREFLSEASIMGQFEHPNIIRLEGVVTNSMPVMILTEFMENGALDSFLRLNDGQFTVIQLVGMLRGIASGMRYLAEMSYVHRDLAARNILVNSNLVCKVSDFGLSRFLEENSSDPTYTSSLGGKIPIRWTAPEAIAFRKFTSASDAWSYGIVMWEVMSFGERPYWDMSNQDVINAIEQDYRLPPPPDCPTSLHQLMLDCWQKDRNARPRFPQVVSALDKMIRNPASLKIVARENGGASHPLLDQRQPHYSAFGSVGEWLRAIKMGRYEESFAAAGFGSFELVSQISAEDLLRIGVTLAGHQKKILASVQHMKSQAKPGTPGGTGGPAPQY
# PLK1 confirm – PLK1 (human) kinase inhibition, confirmed; shares compounds with PLK1 inh; recombinant PLK1 kinase, TR-FRET peptide phosphorylation; inhibition, % at 10 µM; actives 20% (n = 210); AID 744;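 active = inhibition at or above 50% in each of two repeat confirmation tests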
# TR-FRET interf – counter-screen for Plk1 inhibitors: compound assay interference | 210 tested, under 10 active | shares compounds with PLK1 inh | Plk1 TR-FRET assay interference, compound added post-reaction | inhibition (interference), % at 10 µM | AID 756;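 active = both duplicate runs show 50% or greater inhibition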
# Numbers stand for hits; i = inactive; nt = no result shown; [ ] = remark or other dose. An excerpt weighted towards active compounds, which were near 2% of everything screened.
SMILES,Plk1 PBD FP,Rev-RRE block,PLK1 inh,LYP inh 2,LYP act,EphB4 ephrin blk,others
Cc1ccc(/C=C2\SC(=S)N(CCCC(=O)Nc3ccccn3)C2=O)cc1,i,i,i,i,i,i,
CCNc1c2c3c(cccc3n(C)c1=O)C(=O)c1ccccc1-2,i,142.1[fluorescence artefact?],i,i,i,26.3,
CCn1c(Cc2cccc3ccccc23)nnc1SCC(=O)Nc1nccs1,i,i,65.3,i,i,i,
Cc1ccc(-c2nnc(CSc3nnc(COc4cccc5ccccc45)n3-c3ccccc3)o2)cc1,47.4,i,i,33.2,i,i,
COc1cccc(C2=CC(c3ccccc3)n3ncnc3N2)c1 (stereo not given),i,41.7,i,i,i,i,
O=C(COc1ccc(/C=N/NS(=O)(=O)c2ccccc2)cc1)Nc1ccc(F)cc1,i,i,i,i,i,i,
CCN(CC)S(=O)(=O)c1cc(C(=O)Nc2ccncc2)ccc1Cl,i,i,i,i,i,i,
CCc1cc[n+](-c2nc([O-])sc2C=O)cc1,i,46,i,i,i,i,
CCOc1ccc(C2C=C(c3ccccc3)Nc3ncnn32)cc1 (stereo not given),i,39.9,i,i,i,i,
CCOC(=O)c1oc2cccc(O)c2c1CN(Cc1ccccc1)C(C)=O,i,i,i,i,i,19.5,
COCc1cc(=O)[nH]c(Nc2nc3ccc(C)cc3o2)n1,i,i,i,i,i,i,
COc1ccc(C)cc1NC(=O)c1ccc(NC(=O)CC2SC(N3CCCC3)=NC2=O)cc1 (stereo not given),i,i,i,i,i,i,
CCCNC(=O)CS(=O)Cc1nc(-c2cccc(OC)c2)oc1C (stereo not given),i,i,i,i,i,i,
C1=C(c2ccc(-c3ccccc3)cc2)Nc2ncnn2C1c1ccco1 (stereo not given),i,117.7[fluorescence artefact?],i,i,i,i,
N#CC1=C2SCN(c3ccccc3)CN2C(=O)CC1c1ccccc1Cl (stereo not given),i,i,55.5,i,i,i,
c1ccc(CCNc2ncnc3nc[nH]c23)cc1,i,i,i,i,i,i,
C=CCNC(=O)c1ccccc1Cl,i,i,i,i,i,i,
CCN(CC)c1ccc2cc(C=O)c(=O)oc2c1,i,140[fluorescence artefact?],i,i,i,i,
N#Cc1ccc(NC(=O)C2CC(c3ccc(F)cc3)=NO2)cc1 (stereo not given),i,i,i,i,i,i,
CCOC(=O)CN1C=C(c2ccc3ccccc3n2)C(C[N+](=O)[O-])c2ccccc21 (stereo not given),i,94[fluorescence artefact?],i,i,i,i,
Cc1[nH]n(-c2ccccc2)c(=O)c1C(C[N+](=O)[O-])c1ccc(Br)cc1 (stereo not given),i,i,100.8,i,i,i,PLK1 confirm=i;TR-FRET interf=i
Cc1nc2ccccc2nc(C)c1=NO,i,i,i,i,i,i,
CCNc1cc2oc(=O)c(CN3CCOCC3)c(C)c2cc1C,i,79.2,i,i,i,i,
COc1ccc(NC(=O)C2CCCN(S(=O)(=O)c3cccc4nonc34)C2)cc1 (stereo not given),i,i,i,i,i,i,
CCOC(=O)Cc1csc(NC(=O)c2ccc(Cl)nc2)n1,i,41,i,i,i,i,
SMILES,Plk1 PBD FP,Rev-RRE block,PLK1 inh,LYP inh 2,LYP act,EphB4 ephrin blk,others
CC1CCC(N2CCN(S(C)(=O)=O)CC2)CC1 (stereo not given),i,i,i,i,i,i,
COc1ccccc1/C=C1\SC(=S)N(Nc2nc(C)cc(C)n2)C1=O,i,i,i,i,i,i,
COc1ccc(-c2cn3nc4c(nc3n2)CCCC4)cc1,i,98[fluorescence artefact?],i,i,i,i,
COC(=O)CN1C(=O)S/C(=C/c2ccc(N3CCCCC3)o2)C1=O,i,140.1[fluorescence artefact?],i,i,i,i,
Cc1ccc(C)c(NC(=O)c2cc3ccccn3n2)c1,i,i,i,i,i,i,
O=C(O)CCCn1c(=O)[nH]c2ccccc2c1=O,i,i,i,i,i,i,
Nc1sccc1C(=O)c1ccc(Cl)cc1,i,i,i,i,i,i,
CSc1nnc(C)c(/C=C/Nc2ccc(C)cc2)n1,i,110[fluorescence artefact?],i,i,i,i,
CCN(CC)c1ccc(-n2c(C)cc(C=O)c2C)cc1,i,i,i,i,i,i,
Cc1c(C(=O)NC2CCCc3ccccc32)oc2ccc(S(=O)(=O)N3CCOCC3)cc12 (stereo not given),i,i,i,i,i,i,
Cc1cc(NC(=O)Cn2nc(C(F)(F)F)c3c2CCC3)n(-c2ccccc2)n1,i,i,i,i,i,i,
COCc1nnc(NC(=O)CC(c2ccccc2)c2ccccc2)s1,i,i,i,i,i,17,
Cc1cccc(NC(=O)c2ccc(S(=O)(=O)N(C)C)cc2)n1,i,i,i,i,i,18.0,
CCOC(=O)c1ccc2cccc(C)n2c1=O,i,i,i,i,i,i,
Cc1cc(C)cc(OCC(=O)Nc2cccc(C(=O)O)c2)c1,i,i,i,i,i,i,
Cc1cc(C)cc(N2CC(c3nc4ccccc4n3C)CC2=O)c1 (stereo not given),i,i,57.5,nt,nt,i,
Cc1ccc(-c2nnn(CCC(=O)N3CCCCC3C)n2)cc1 (stereo not given),i,i,i,i,i,i,
COc1cccc(-c2nc(CS(=O)CC(=O)NCc3ccccc3)c(C)o2)c1 (stereo not given),i,i,71.5,nt,nt,i,PLK1 confirm=i;TR-FRET interf=i
FC(F)Sc1ccc(Nc2ncnc3nc[nH]c23)cc1,i,i,60,i,i,i,
NC1(N)OC(CN2C(=O)c3ccccc3C2=O)CS1 (stereo not given),i,i,116.4,i,i,i,PLK1 confirm=i;TR-FRET interf=i
COc1ccc(-n2c(=O)[nH]cc(C(=O)Nc3ccccc3)c2=O)cc1,i,i,i,i,i,i,
O=C(Nc1nnc(-c2cccs2)o1)c1cccc(C(F)(F)F)c1,i,i,61,nt,nt,i,
CC(=O)c1cccc(NC(=O)c2cnn3ccccc23)c1,i,i,79.6,nt,nt,i,PLK1 confirm=i;TR-FRET interf=i
CCN(CC)CCn1c2ccccc2c2cnc(N)c(C#N)c21,i,i,52.0,i,i,i,
Cc1ccc(C2CC(=O)N3CN(c4ccc(Br)cc4)CSC3=C2C#N)o1 (stereo not given),i,44.6,i,i,i,i,
O=C(Nc1ccc(F)c(F)c1)c1cccnc1,i,i,i,i,i,i,
CCn1nc(C)c(Oc2ccccc2O)c1C,i,i,i,i,i,i,
